Experiments:
Format in all cases: functional
Rattus norvegicus [1] = assay: Percent decrease in triglycerides in obese Zucker rats after 1 week of treatment at a dose of 10 mg/kg/day; design: scale not given: the % may be the effect or the level left
Outline: (§1)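 Female Zucker fatty rats [Crl:(Zuc)-faBR], 10–12 weeks, 400–500 g, acclimated 7 days on chow. Compound or vehicle (20% EtOH/80% PEG-200) given by daily oral gavage for 2 weeks, 0–100 mg/kg/day. After a 6 h fast, blood was taken before dosing, at 1 wk and at 2 wk. Serum lipids, NEFA and insulin (ELISA) were measured; glucose by glucometer. HDL/non-HDL-C came from Superose 6 gel-filtration profiles. Values are % change from pretreatment, mean ± SEM.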

Rattus norvegicus [2] = assay: Amount of insulin in obese Zucker rats after 1 week of treatment at a dose of 100 mg/kg/day
Outline: (§2)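 Female obese Zucker rats [Crl:(Zuc)-faBR], 400–500 g, given daily oral gavage in 20% EtOH/80% PEG-200 for up to 14 days. After a 6-h fast, serum was collected pretreatment and at day 7 (orbital bleed) and day 14 (cardiac puncture) and stored at -80 °C. Insulin was measured by ELISA. Values are mean ± SEM.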

Rattus norvegicus [3] = assay: Amount of non-HDL-cholesterol in obese Zucker rats at pre-treatment at a dose of 3 mg/kg/day
Outline: (§3)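 Female obese Zucker fatty rats [Crl:(Zuc)-faBR], 10–12 weeks old (400–500 g), on chow. Compound in 20% EtOH/80% PEG-200 (v/v) given by daily oral gavage. After a 6-h fast, serum was taken before dosing and at 7 days (orbital plexus), and at 14 days (cardiac puncture). Lipoprotein cholesterol came from Superose 6HR gel-filtration profiles × serum total cholesterol. Mean ± SEM.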

Rattus norvegicus [4] = assay: Amount of triglycerides in obese Zucker rats after 1 week of treatment at a dose of 3 mg/kg/day
Outline: (§4)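 Female Zucker fatty rats [Crl:(Zuc)-faBR], 10–12 weeks old (400–500 g), dosed once daily by oral gavage in 20% EtOH/80% PEG-200 for up to 14 days. After a 6-h fast, serum was taken pre-dose, at day 7 (orbital venous plexus, O2/CO2 anaesthesia) and at day 14 (cardiac puncture), stored at −80 °C, and assayed on a Hitachi 912 automatic analyzer. Mean ± SEM.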

Rattus norvegicus [5] = assay: Amount of triglycerides in obese Zucker rats after 2 weeks of treatment at a dose of 10 mg/kg/day; outline: as §4
Rattus norvegicus [6] = assay: Amount of insulin in obese Zucker rats after 2 weeks of treatment at a dose of 10 mg/kg/day; outline: as §2
Rattus norvegicus [7] = assay: Amount of nonesterified fatty acids in obese Zucker rats after 2 weeks of treatment at a dose of 3 mg/kg/day; outline: as §4
Rattus norvegicus [8] = assay: Amount of nonesterified fatty acids in obese Zucker rats at pre-treatment at a dose of 3 mg/kg/day; outline: as §4
Rattus norvegicus [9] = assay: Percentage change of non-HDL cholesterol levels in obese female Zucker rats after 1 week of pre-treatment at a dose of 100 mg/kg/day
Outline: (§5)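 Female Zucker fatty rats [Crl:(Zuc)-faBR], 10–12 weeks old (400–500 g), acclimated 7 days and fed rodent chow. Dosed once daily by oral gavage in 20% EtOH/80% PEG-200 (v/v), at 0.25% of body weight, for 2 weeks. Blood taken after a 6-h fast: orbital plexus before dosing and at day 7, cardiac puncture at day 14. Serum lipoprotein cholesterol measured by Superose 6 gel filtration with on-line cholesterol detection. Values are % change from pretreatment, mean ± SEM.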

Rattus norvegicus [10] = assay: Amount of triglycerides in obese Zucker rats after 2 weeks of treatment at a dose of 100 mg/kg/day; outline: as §4
Rattus norvegicus [11] = assay: Percent increase in non-HDL-cholesterol in obese Zucker rats after 2 weeks of treatment at a dose of 0 mg/kg/day; outline: as §1
Rattus norvegicus [12] = assay: Amount of insulin in obese Zucker rats after 2 weeks of treatment at a dose of 0 mg/kg/day; outline: as §2
Rattus norvegicus [13] = assay: Percent decrease in nonesterified fatty acids in obese Zucker rats after 1 week of treatment at a dose of 10 mg/kg/day; design: scale not given: the % may be the effect or the level left; outline: as §1
Rattus norvegicus [14] = assay: Percent decrease in nonesterified fatty acids in obese Zucker rats after 2 weeks of treatment at a dose of 100 mg/kg/day; design: scale not given: the % may be the effect or the level left; outline: as §1
Rattus norvegicus [15] = assay: Amount of triglycerides in obese Zucker rats after 1 week of treatment at a dose of 100 mg/kg/day; outline: as §4
Rattus norvegicus [16] = assay: Amount of glucose in obese Zucker rats after 2 weeks of treatment at a dose of 3 mg/kg/day
Outline: (§6)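 Female Zucker fatty rats [Crl:(Zuc)-faBR], 10–12 weeks old (400–500 g), gavaged daily with vehicle (20% EtOH/80% PEG-200, 0.25% of body weight) or compound. After a 6-h fast, blood glucose was read by glucometer from tail-prick blood of unanesthetized rats before dosing and after 1 and 2 weeks. Values are mean ± SEM.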

Rattus norvegicus [17] = assay: Amount of insulin in obese Zucker rats after 1 week of treatment at a dose of 30 mg/kg/day; outline: as §2
Rattus norvegicus [18] = assay: Amount of nonesterified fatty acids in obese Zucker rats after 1 week of treatment at a dose of 30 mg/kg/day; outline: as §4
Rattus norvegicus [19] = assay: Percent increase in non-HDL-cholesterol in obese Zucker rats after 1 week of treatment at a dose of 0 mg/kg/day; outline: as §1
Rattus norvegicus [20] = assay: Amount of HDL-cholesterol in obese Zucker rats after 2 weeks of treatment at a dose of 10 mg/kg/day
Outline: (§7)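 Female Zucker fatty rats [Crl:(Zuc)-faBR], 10–12 weeks old (400–500 g), dosed once daily by oral gavage in 20% EtOH/80% PEG-200 (dose volume 0.25% of body weight). Rats were fasted 6 h and bled before dosing and at day 7 (orbital plexus), and at day 14 (cardiac puncture). Serum cholesterol fractions came from Superose 6 gel-filtration lipoprotein profiles (% peak area × serum total cholesterol). Values are mean ± SEM.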

Rattus norvegicus [21] = assay: Amount of HDL-cholesterol in obese Zucker rats at pre-treatment at a dose of 100 mg/kg/day; outline: as §7
Rattus norvegicus [22] = assay: Percentage change of triglycerides in obese female Zucker rats after 2 weeks of pre-treatment at a dose of 100 mg/kg/day; outline: as §5
Rattus norvegicus [23] = assay: Amount of insulin in obese Zucker rats at pre-treatment at a dose of 30 mg/kg/day; outline: as §2
Rattus norvegicus [24] = assay: Amount of glucose in obese Zucker rats after 2 weeks of treatment at a dose of 30 mg/kg/day; outline: as §6
Rattus norvegicus [25] = assay: Amount of glucose in obese Zucker rats after 2 weeks of treatment at a dose of 0 mg/kg/day; outline: as §6
Rattus norvegicus [26] = assay: Percent decrease in triglycerides in obese Zucker rats after 1 week of treatment at a dose of 30 mg/kg/day; design: scale not given: the % may be the effect or the level left; outline: as §1
Rattus norvegicus [27] = assay: Percent decrease in HDL-cholesterol in obese Zucker rats after 2 weeks of treatment at a dose of 0 mg/kg/day; design: scale not given: the % may be the effect or the level left; outline: as §1
Rattus norvegicus [28] = assay: Percent decrease in nonesterified fatty acids in obese Zucker rats after 1 week of treatment at a dose of 30 mg/kg/day; design: scale not given: the % may be the effect or the level left; outline: as §1
Rattus norvegicus [29] = assay: Amount of non-HDL-cholesterol in obese Zucker rats after 1 week of treatment at a dose of 100 mg/kg/day; outline: as §7
Rattus norvegicus [30] = assay: Amount of non-HDL-cholesterol in obese Zucker rats at pre-treatment at a dose of 10 mg/kg/day; outline: as §3

CC(C)(CCCCCC(=O)CCCCCC(C)(C)C(=O)O)C(=O)O
Activity (Rattus norvegicus [1]): -36%
Activity (Rattus norvegicus [2]): 6.4 ng/mL
Activity (Rattus norvegicus [3]): 22 mg/dL
Activity (Rattus norvegicus [4]): 995 mg/dL
Activity (Rattus norvegicus [5]): 865 mg/dL
Activity (Rattus norvegicus [6]): 9.1 ng/mL
Activity (Rattus norvegicus [7]): 1 mg/dL
Activity (Rattus norvegicus [8]): 1.3 mg/dL
Change (Rattus norvegicus [9]): -98%
Activity (Rattus norvegicus [10]): 78 mg/dL
Activity (Rattus norvegicus [11]): 40%
Activity (Rattus norvegicus [12]): 8.1 ng/mL
Activity (Rattus norvegicus [13]): -17%
Activity (Rattus norvegicus [14]): -52%
Activity (Rattus norvegicus [15]): 69 mg/dL
Activity (Rattus norvegicus [16]): 124 mg/dL
Activity (Rattus norvegicus [17]): 6.4 ng/mL
Activity (Rattus norvegicus [18]): 0.88 mg/dL
Activity (Rattus norvegicus [19]): 45%
Activity (Rattus norvegicus [20]): 138 mg/dL
Activity (Rattus norvegicus [21]): 66 mg/dL
Change (Rattus norvegicus [22]): -94%
Activity (Rattus norvegicus [23]): 9.8 ng/mL
Activity (Rattus norvegicus [24]): 130 mg/dL
Activity (Rattus norvegicus [25]): 120 mg/dL
Activity (Rattus norvegicus [26]): -78%
Activity (Rattus norvegicus [27]): -9%

CC(C)(CCCCC(=O)CCCCC(C)(C)C(=O)O)C(=O)O
Activity (Rattus norvegicus [28]): -29%
Activity (Rattus norvegicus [2]): 9 ng/mL
Activity (Rattus norvegicus [3]): 32 mg/dL
Activity (Rattus norvegicus [4]): 775 mg/dL
Activity (Rattus norvegicus [5]): 814 mg/dL
Activity (Rattus norvegicus [6]): 8.9 ng/mL
Activity (Rattus norvegicus [7]): 1.5 mg/dL
Activity (Rattus norvegicus [8]): 1.5 mg/dL
Change (Rattus norvegicus [9]): -62%
Activity (Rattus norvegicus [10]): 440 mg/dL
Activity (Rattus norvegicus [12]): 0.058 ng/mL
Activity (Rattus norvegicus [14]): -45%
Activity (Rattus norvegicus [15]): 383 mg/dL
Activity (Rattus norvegicus [16]): 103 mg/dL
Activity (Rattus norvegicus [17]): 9.2 ng/mL
Activity (Rattus norvegicus [18]): 1 mg/dL
Activity (Rattus norvegicus [20]): 39 mg/dL
Activity (Rattus norvegicus [21]): 38 mg/dL
Change (Rattus norvegicus [22]): -69%
Activity (Rattus norvegicus [23]): 7.7 ng/mL
Activity (Rattus norvegicus [24]): 118 mg/dL
Activity (Rattus norvegicus [25]): 118 mg/dL
Activity (Rattus norvegicus [29]): 18 mg/dL
Activity (Rattus norvegicus [30]): 40 mg/dL
Activity (Rattus norvegicus [26]): -33%

CC(C)(CO)CCCCC(=O)CCCCC(C)(C)CO
Activity (Rattus norvegicus [28]): -21%
Activity (Rattus norvegicus [1]): -23%
Activity (Rattus norvegicus [2]): 10.9 ng/mL
Activity (Rattus norvegicus [3]): 24 mg/dL
Activity (Rattus norvegicus [4]): 800 mg/dL
Activity (Rattus norvegicus [5]): 730 mg/dL
Activity (Rattus norvegicus [6]): 7.8 ng/mL
Activity (Rattus norvegicus [7]): 1.6 mg/dL
Activity (Rattus norvegicus [8]): 1.1 mg/dL
Change (Rattus norvegicus [9]): -23%
Activity (Rattus norvegicus [10]): 702 mg/dL
Activity (Rattus norvegicus [11]): 20%
Activity (Rattus norvegicus [12]): 7.7 ng/mL
Activity (Rattus norvegicus [13]): -18%
Activity (Rattus norvegicus [15]): 485 mg/dL
Activity (Rattus norvegicus [16]): 103 mg/dL
Activity (Rattus norvegicus [17]): 9.1 ng/mL
Activity (Rattus norvegicus [18]): 1.1 mg/dL
Activity (Rattus norvegicus [19]): 44%
Activity (Rattus norvegicus [20]): 53 mg/dL
Activity (Rattus norvegicus [21]): 45 mg/dL
Change (Rattus norvegicus [22]): -29%
Activity (Rattus norvegicus [23]): 9.3 ng/mL
Activity (Rattus norvegicus [24]): 120 mg/dL
Activity (Rattus norvegicus [25]): 116 mg/dL
Activity (Rattus norvegicus [29]): 23 mg/dL
Activity (Rattus norvegicus [30]): 25 mg/dL
Activity (Rattus norvegicus [26]): -27%
Activity (Rattus norvegicus [27]): -15%
